According to ChEMBL document CHEMBL4715736, “Identification of anticancer agents based on the thieno[2,3-b]pyridine and 1H-pyrazole molecular scaffolds” (2016):

How the values were obtained:
Type in all cases: functional
[1] = test system: SF-295; assay: Growth inhibition of human SF-295 cells assessed as cell growth at 1 uM incubated for 48 hrs by sulforhodamine B assay relative to control; details: read-out: Activity
[2] = test system: NCI-H460; assay: Growth inhibition of human NCI-H460 cells assessed as cell growth at 0.01 uM incubated for 48 hrs by sulforhodamine B assay relative to control; details: read-out: Activity
[3] = test system: HOP-62; assay: Growth inhibition of human HOP-62 cells assessed as cell growth at 0.1 uM incubated for 48 hrs by sulforhodamine B assay relative to control; details: read-out: Activity
[4] = test system: MDA-MB-435; assay: Growth inhibition of human MDA-MB-435 cells assessed as cell growth at 0.1 uM incubated for 48 hrs by sulforhodamine B assay relative to control; details: read-out: Activity
[5] = test system: NCI-H522; assay: Growth inhibition of human NCI-H522 cells assessed as cell growth at 100 uM incubated for 48 hrs by sulforhodamine B assay relative to control; details: read-out: Activity
[6] = test system: MDA-MB-231; assay: Growth inhibition of human MDA-MB-231 cells assessed as cell growth at 100 uM incubated for 48 hrs by sulforhodamine B assay relative to control; details: read-out: Activity
[7] = test system: NCI-H460; assay: Growth inhibition of human NCI-H460 cells assessed as cell growth at 0.1 uM incubated for 48 hrs by sulforhodamine B assay relative to control; details: read-out: Activity
[8] = test system: SK-MEL-2; assay: Growth inhibition of human SK-MEL-2 cells assessed as cell growth at 0.01 uM incubated for 48 hrs by sulforhodamine B assay relative to control; details: read-out: Activity
[9] = test system: UACC-257; assay: Growth inhibition of human UACC-257 cells assessed as cell growth at 0.1 uM incubated for 48 hrs by sulforhodamine B assay relative to control; details: read-out: Activity
[10] = test system: ACHN; assay: Growth inhibition of human ACHN cells assessed as cell growth at 100 uM incubated for 48 hrs by sulforhodamine B assay relative to control; details: read-out: Activity
[11] = test system: Malme-3M; assay: Growth inhibition of human Malme-3M cells incubated for 48 hrs by sulforhodamine B assay
How it was run: (§1)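 NCI60 panel at the NCI Developmental Therapeutics Program. Only compounds active in the 10 µM screen went to dose-response testing. GI50, the concentration giving 50% of maximal inhibition of proliferation, and TGI, the concentration giving total growth inhibition, were derived from the dose-response curves.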

[12] = test system: HCT-15; assay: Growth inhibition of human HCT-15 cells assessed as cell growth at 1 uM incubated for 48 hrs by sulforhodamine B assay relative to control; details: read-out: Activity
[13] = test system: OVCAR-4; assay: Growth inhibition of human OVCAR-4 cells assessed as cell growth at 0.01 uM incubated for 48 hrs by sulforhodamine B assay relative to control; details: read-out: Activity
[14] = test system: OVCAR-8; assay: Growth inhibition of human OVCAR-8 cells assessed as cell growth at 0.01 uM incubated for 48 hrs by sulforhodamine B assay relative to control; details: read-out: Activity
[15] = test system: SN12C; assay: Growth inhibition of human SN12C cells incubated for 48 hrs by sulforhodamine B assay; details: for CC50: read-out: LC50 (the source's name)
How it was run: (§2)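 NCI DTP 60-line human tumour panel. Dose-response curves were run only for ligands active in the initial 10 µM screen. GI50 (concentration giving 50% of maximal inhibition of proliferation) and TGI (concentration giving total growth inhibition) were derived from these curves.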

[16] = test system: TK-10; assay: Growth inhibition of human TK-10 cells assessed as cell growth at 100 uM incubated for 48 hrs by sulforhodamine B assay relative to control; details: read-out: Activity
[17] = test system: UACC-257; assay: Growth inhibition of human UACC-257 cells incubated for 48 hrs by sulforhodamine B assay; how it was run: as §2
[18] = test system: OVCAR-3; assay: Growth inhibition of human OVCAR-3 cells assessed as cell growth at 100 uM incubated for 48 hrs by sulforhodamine B assay relative to control; details: read-out: Activity
[19] = test system: HT-29; assay: Growth inhibition of human HT-29 cells incubated for 48 hrs by sulforhodamine B assay; how it was run: as §1
[20] = test system: OVCAR-5; assay: Growth inhibition of human OVCAR-5 cells assessed as cell growth at 0.1 uM incubated for 48 hrs by sulforhodamine B assay relative to control; details: read-out: Activity
[21] = test system: MOLT-4; assay: Growth inhibition of human MOLT-4 cells assessed as cell growth at 100 uM incubated for 48 hrs by sulforhodamine B assay relative to control; details: read-out: Activity
[22] = test system: SK-MEL-5; assay: Growth inhibition of human SK-MEL-5 cells assessed as cell growth at 0.01 uM incubated for 48 hrs by sulforhodamine B assay relative to control; details: read-out: Activity
[23] = test system: OVCAR-4; assay: Growth inhibition of human OVCAR-4 cells assessed as cell growth at 100 uM incubated for 48 hrs by sulforhodamine B assay relative to control; details: read-out: Activity
[24] = test system: KM12; assay: Growth inhibition of human KM12 cells assessed as cell growth at 100 uM incubated for 48 hrs by sulforhodamine B assay relative to control; details: read-out: Activity
[25] = test system: RXF 393; assay: Growth inhibition of human RXF 393 cells assessed as cell growth at 1 uM incubated for 48 hrs by sulforhodamine B assay relative to control; details: read-out: Activity
[26] = test system: Hs-578T; assay: Growth inhibition of human Hs-578T cells assessed as cell growth at 0.1 uM incubated for 48 hrs by sulforhodamine B assay relative to control; details: read-out: Activity
[27] = test system: K562; assay: Growth inhibition of human K562 cells assessed as cell growth at 100 uM incubated for 48 hrs by sulforhodamine B assay relative to control; details: read-out: Activity
[28] = test system: HCT-15; assay: Growth inhibition of human HCT-15 cells assessed as cell growth at 0.01 uM incubated for 48 hrs by sulforhodamine B assay relative to control; details: read-out: Activity
[29] = test system: MOLT-4; assay: Growth inhibition of human MOLT-4 cells assessed as cell growth at 0.1 uM incubated for 48 hrs by sulforhodamine B assay relative to control; details: read-out: Activity
[30] = test system: DU-145; assay: Growth inhibition of human DU-145 cells assessed as cell growth at 0.1 uM incubated for 48 hrs by sulforhodamine B assay relative to control; details: read-out: Activity
How it was run: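 NCI Developmental Therapeutics Program NCI60 panel. Compounds that were active in the 10 µM one-dose screen went on to dose–response testing. Growth at each concentration is expressed relative to untreated control (100%). GI50 (concentration giving 50% of maximal inhibition of proliferation) and TGI (concentration giving total growth inhibition) were derived from the curves.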

[31] = test system: SN12C; assay: Growth inhibition of human SN12C cells assessed as cell growth at 1 uM incubated for 48 hrs by sulforhodamine B assay relative to control; details: read-out: Activity
[32] = test system: SR; assay: Growth inhibition of human SR cells assessed as cell growth at 0.01 uM incubated for 48 hrs by sulforhodamine B assay relative to control; details: read-out: Activity
[33] = test system: T47D; assay: Growth inhibition of human T47D cells incubated for 48 hrs by sulforhodamine B assay; details: for CC50: read-out: LC50 (the source's name); how it was run: as §2
[34] = test system: IGROV-1; assay: Growth inhibition of human IGROV-1 cells incubated for 48 hrs by sulforhodamine B assay; how it was run: as §1
[35] = test system: SR; assay: Growth inhibition of human SR cells assessed as cell growth at 1 uM incubated for 48 hrs by sulforhodamine B assay relative to control; details: read-out: Activity

SMILES: Nc1c(C(=O)Nc2ccccc2)sc2nc3c(cc12)CN(Cc1ccccc1)CC3
- growth at 1 µM [1]: 90%
- growth at 0.01 µM [2]: 101%
- growth at 0.1 µM [3]: 84%
- growth at 0.1 µM [4]: 85%
- growth at 100 µM [5]: 31%
- growth at 100 µM [6]: 16%
- growth at 0.1 µM [7]: 102%
- growth at 0.01 µM [8]: 96%
- growth at 0.1 µM [9]: 95%
- growth at 100 µM [10]: 10%
- GI50 [11]: 3.8 µM
- LC50 [11]: > 100 µM
- TGI [11]: > 100 µM
- growth at 1 µM [12]: 94%
- growth at 0.01 µM [13]: 101%
- growth at 0.01 µM [14]: 100%
- GI50 [15]: 65.7 µM
- TGI [15]: > 100 µM
- CC50 [15]: > 100 µM
- growth at 100 µM [16]: -7%
- GI50 [17]: 52.8 µM
- LC50 (concentration killing 50% of cells) [17]: > 100 µM
- TGI [17]: > 100 µM
- growth at 100 µM [18]: 20%
- GI50 [19]: 24.7 µM
- LC50 [19]: > 100 µM
- TGI [19]: > 100 µM
- growth at 0.1 µM [20]: 92%
- growth at 100 µM [21]: 18%
- growth at 0.01 µM [22]: 104%
- growth at 100 µM [23]: -19%
- growth at 100 µM [24]: 25%
- growth at 1 µM [25]: 87%
- growth at 0.1 µM [26]: 92%
- growth at 100 µM [27]: 12%
- growth at 0.01 µM [28]: 102%
- growth at 0.1 µM [29]: 95%
- growth at 0.1 µM [30]: 107%
- growth at 1 µM [31]: 87%
- growth at 0.01 µM [32]: 98%
- GI50 [33]: 16.2 µM
- TGI [33]: > 100 µM
- CC50 [33]: > 100 µM
- GI50 [34]: 37.8 µM
- LC50 [34]: > 100 µM
- TGI [34]: > 100 µM
- growth at 1 µM [35]: 82%

SMILES: Cc1cc(C)c(NC(=O)c2sc3nc4c(cc3c2N)CN(Cc2ccccc2)CC4)c(C)c1
- growth at 1 µM [1]: 66%
- growth at 0.01 µM [2]: 99%
- growth at 0.1 µM [4]: 96%
- growth at 100 µM [5]: -29%
- growth at 100 µM [6]: -11%
- growth at 0.1 µM [7]: 103%
- growth at 0.01 µM [8]: 108%
- growth at 0.1 µM [9]: 93%
- growth at 100 µM [10]: 6%
- GI50 [11]: 3.44 µM
- LC50 [11]: > 100 µM
- TGI [11]: 42 µM
- growth at 1 µM [12]: 68%
- growth at 0.01 µM [13]: 93%
- growth at 0.01 µM [14]: 101%
- GI50 [15]: 5.6 µM
- TGI [15]: > 100 µM
- CC50 [15]: > 100 µM
- growth at 100 µM [16]: 5%
- GI50 [17]: 6.71 µM
- LC50 (concentration killing 50% of cells) [17]: > 100 µM
- TGI [17]: > 100 µM
- growth at 100 µM [18]: -47%
- GI50 [19]: 2.88 µM
- LC50 [19]: > 100 µM
- TGI [19]: 13.2 µM
- growth at 0.1 µM [20]: 96%
- growth at 100 µM [21]: 10%
- growth at 0.01 µM [22]: 98%
- growth at 100 µM [23]: 28%
- growth at 100 µM [24]: -9%
- growth at 1 µM [25]: 78%
- growth at 0.1 µM [26]: 91%
- growth at 100 µM [27]: 13%
- growth at 0.01 µM [28]: 93%
- growth at 0.1 µM [29]: 98%
- growth at 0.1 µM [30]: 101%
- growth at 1 µM [31]: 92%
- growth at 0.01 µM [32]: 100%
- GI50 [33]: 2.62 µM
- TGI [33]: > 100 µM
- CC50 [33]: > 100 µM
- GI50 [34]: 6.54 µM
- LC50 [34]: > 100 µM
- TGI [34]: > 100 µM
- growth at 1 µM [35]: 68%

SMILES: COc1cccc(NC(=O)c2sc3nc4c(cc3c2N)CN(Cc2ccccc2)CC4)c1
- growth at 1 µM [1]: 77%
- growth at 0.01 µM [2]: 101%
- growth at 0.1 µM [3]: 86%
- growth at 0.1 µM [4]: 91%
- growth at 100 µM [5]: 1%
- growth at 100 µM [6]: -8%
- growth at 0.1 µM [7]: 101%
- growth at 0.01 µM [8]: 106%
- growth at 0.1 µM [9]: 91%
- growth at 100 µM [10]: -3%
- GI50 [11]: 1.43 µM
- LC50 [11]: > 100 µM
- TGI [11]: 16.6 µM
- growth at 1 µM [12]: 49%
- growth at 0.01 µM [13]: 86%
- growth at 0.01 µM [14]: 99%
- GI50 [15]: 11.2 µM
- TGI [15]: > 100 µM
- CC50 [15]: > 100 µM
- growth at 100 µM [16]: -55%
- GI50 [17]: 6.52 µM
- LC50 (concentration killing 50% of cells) [17]: > 100 µM
- TGI [17]: > 100 µM
- growth at 100 µM [18]: -60%
- GI50 [19]: 3.75 µM
- LC50 [19]: 56.2 µM
- TGI [19]: 15.2 µM
- growth at 0.1 µM [20]: 95%
- growth at 100 µM [21]: 13%
- growth at 0.01 µM [22]: 99%
- growth at 100 µM [23]: -32%
- growth at 100 µM [24]: -37%
- growth at 1 µM [25]: 84%
- growth at 0.1 µM [26]: 92%
- growth at 100 µM [27]: 8%
- growth at 0.01 µM [28]: 92%
- growth at 0.1 µM [29]: 104%
- growth at 0.1 µM [30]: 104%
- growth at 1 µM [31]: 85%
- growth at 0.01 µM [32]: 100%
- GI50 [33]: 4.62 µM
- TGI [33]: 47.3 µM
- CC50 [33]: > 100 µM
- GI50 [34]: 18.5 µM
- LC50 [34]: > 100 µM
- TGI [34]: > 100 µM
- growth at 1 µM [35]: 25%
